Measured values reported in PubChem BioAssay AID624467 (The Scripps Research Institute Molecular Screening Center, 2012).
Among all 360,000 compounds or so, about 3,600 (1%) were called active. The list comes from a sample in which actives are over-represented; it also holds similar structures and randomly drawn compounds. Unmarked numbers belong to inactive results.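 How the source made its calls: active means activation above the mean activation of all test compounds in the run plus 3 SD (cut at about 38% in these data); inactive means the rest.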

Each compound was assayed against Trace amine-associated receptor 1 (Homo sapiens) (UniProt Q96RJ0) (assay: activators of TAAR1 calcium mobilization – Fluo-8 calcium fluorescence, CHO RD-HGA16 cells, primary screen (AID 624467)). Conditions: CHO RD-HGA16 TAAR1, Fluo-8 calcium fluorescence; at 3 µM; hits give high values; vehicle wells 0%, saturating PEA agonist 100%.
Chain of Trace amine-associated receptor 1 (Homo sapiens) (Q96RJ0 whole entry, looked up): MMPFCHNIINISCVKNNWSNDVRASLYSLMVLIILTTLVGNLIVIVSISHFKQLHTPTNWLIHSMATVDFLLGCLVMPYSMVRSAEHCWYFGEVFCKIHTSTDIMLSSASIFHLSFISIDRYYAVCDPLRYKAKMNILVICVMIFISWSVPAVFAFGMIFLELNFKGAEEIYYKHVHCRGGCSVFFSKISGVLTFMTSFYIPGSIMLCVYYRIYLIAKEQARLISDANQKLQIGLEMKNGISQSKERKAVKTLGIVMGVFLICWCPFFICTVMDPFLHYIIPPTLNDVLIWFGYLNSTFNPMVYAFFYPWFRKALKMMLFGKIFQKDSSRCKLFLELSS
In short: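 test system = CHO RD-HGA16 cells carrying human TAAR1 plus Gα16 | schedule = 17-24 h seeding, 75 min 37 °C dye, 30 min RT | compound dosing = 3 µM single concentration | control set = DMSO and PEA EC100 | replicates = n 1 | signal = Fluo-8 fluorescence, 5 s baseline then 140 s kinetic read | measure = percent activation vs PEA EC100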
In the case of `CN1C(=O)c2cccc3c(N)ccc(c23)C1=O`, the activation is reported as 119% (active).
`NS(=O)(=O)c1ccc(NC(=S)NC(=O)c2cccnc2)cc1` was tested, and the activation was 0.75%.
For `CCCCSc1nc2c(c(=O)n1CC)SC(C)C2` (stereo unspecified), the activation was 10%.
`Cc1nc2ccccc2n1CC(=O)N/N=C/c1cccs1` was tested, and the activation was 41% (active).
`O=C(O)C1C2C=CC(O2)C1C(=O)Nc1ccccn1` (stereo unspecified) was tested, and the activation was 2.36%.
`NC(=O)c1cc(-c2cccnc2)nc2ccc(Br)cc12` showed an activation of 0.6%.
For `Nc1nc2c(ncn2[C@@H]2O[C@H](C(=O)N[C@H](Cc3ccccc3)C(=O)NCC3CCCCC3)[C@@H](O)[C@H]2O)c(=O)[nH]1`, the activation was 2.45%.
`C/C(COc1ccccc1)=N\NC(=O)c1nnn(-c2nonc2N)c1-c1ccc(C)cc1` gave an activation of 6.16%.
`O=C(NCCc1ccc(Cl)cc1)C1CCCN1C(=O)NCc1ccccc1` (stereo unspecified) showed an activation of -0.77%.
With `CN(C(=O)c1cccc(NC(=O)C2CCN(C(=O)OC(C)(C)C)CC2)c1)C1CCC1` the activation was 12.7%.
For `Cc1cc2nc3c(=O)n(Cc4ccccc4)c(=O)[nH]c3nc2cc1N`, the activation was 53.8% (active).
Compound `COC(=O)[C@]12C[C@H](CC(=O)NCCc3ccccc3OC)C(=O)N(Cc3ccccc3)C1=C[C@H](C(C)C)O[C@@H]2C1CC1` has an activation of 30.4%.
`COc1cccc(CNC(=O)[C@H]2CCCN2C(=O)[C@H]2CCCN2C(=O)C2CCCCC2)c1` was tested, and the activation was 2.02%.
For `CC(=O)Nc1ccccc1Sc1ccc2c3c(cccc13)C(=O)N(c1ccc(C)cc1)C2=O`, the activation was 47.3% (active).
`C[N+](C)(C)CCNC(=O)c1c[nH]c2ccccc12` gave an activation of 3.46%.
`Cc1cc2nc3c(=O)[nH]c(=O)nc-3n(C[C@H](O)[C@H](O)[C@H](O)CO)c2cc1C` was tested, and the activation was 45.3% (active).
For `Oc1ccc2ccc3cccc[n+]3c2c1`, the activation was 152% (active).
With `O=C(Cc1ccc(Cl)cc1)NC(=S)Nc1ccccc1O` the activation was 138% (active).
Work on `CC(C)(C)NC(=O)c1cccc(NC(=O)Cc2ccc(Br)cc2)c1` yielded an activation of 2.23%.
With `O=C(/C=C/c1ccco1)NC(=S)N1CCCCC1` the activation was 1.82%.
`CCC(C(=O)OCC(=O)Nc1c(Cl)cc(Cl)cc1Cl)c1ccccc1` (stereo unspecified) gave an activation of 8.86%.
In the case of `Nc1cc(OC(=O)c2ccccc2Br)nn1S(=O)(=O)c1ccccc1`, the activation is reported as 78% (active).
With `COc1cccc(CNc2nc(NCc3ccccc3OC)nc3ccsc23)c1` the activation was 3.04%.
With `O=C(C1CCN(c2nnc(-n3cccc3)s2)CC1)N1CCc2ccccc2C1` the activation was 40.9% (active).
For `O=C(CCC1CCCN(Cc2ccc(O)c(Cl)c2)C1)NCc1ccccc1F` (stereo unspecified), the activation was 5.41%.
With `c1ccc2c(c1)C(=NC1CCCCC1)NC2=NC1CCCCC1` the activation was 83.2% (active).
`CCCSc1nc2c(c(=O)n(C)c(=O)n2C)n1Cc1ccc(C)cc1` was tested, and the activation was 52.6% (active).
In the case of `COc1ccc(OCC(O)CNC(=O)Nc2ccc(Cl)cc2)cc1` (stereo unspecified), the activation is reported as 9.53%.
`O=S(=O)(Cc1cc(Sc2ccccc2)nc(-c2ccccc2)n1)c1ccccc1` was tested, and the activation was 11.3%.
`CCc1ccc(N2CC(O)=C(c3nc4ccccc4c(=O)[nH]3)C2=N)cc1` showed an activation of 7.2%.
Compound `CC(C)S(=O)(=O)c1csc(NC(=O)Nc2ccc(Cl)cc2)c1Cl` has an activation of 17.9%.
In the case of `CCOC(=O)Cn1c2c(n(-c3ccc(F)cc3)c1=O)C=C(c1ccccc1)[C@@H](C)C(C(=O)N(C)C1CCCCC1)=C2`, the activation is reported as -1.16%.
Work on `N#CC1(NC(=O)COC(=O)CCN=C2NS(=O)(=O)c3ccccc32)CCCCC1` yielded an activation of 1.14%.
`Cc1cc(C)c2cc(C#N)c(N3CCNCC3)nc2c1` was tested, and the activation was 69.6% (active).
For `C=CCOc1ccccc1/C=N/NC(=O)Cc1ccccc1`, the activation was 3.06%.
`C=CCNC(=S)N1CCc2[nH]c3ccccc3c2C1` was tested, and the activation was 6.5%.
Work on `CC1(C)CC(=O)C(C=NCCC2=CCCCC2)=C(O)C1` yielded an activation of 20.1%.
`Cc1cccc(NC(=O)CN2C(=O)CNC2=O)c1` was tested, and the activation was 6.24%.
`Cc1ccc(NC(=O)CN2CCc3ccccc3C2)cc1C` showed an activation of 9.67%.
In the case of `COC(=O)[C@]12C[C@H](CC(=O)NCc3ccc(C)o3)C(=O)N(CCC3=CCCCC3)C1=C[C@H](C(C)(C)C)O[C@@H]2C`, the activation is reported as -2.27%.
Compound `COC(=O)[C@]12C[C@H](CC(=O)NCc3ccccc3)C(=O)N(CCC3=CCCCC3)C1=C[C@H](C(C)(C)C)O[C@@H]2C` has an activation of -2.08%.
With `O=C1CCC/C=C/C[C@@H](CC(=O)N(CCO)Cc2ccccc2)C(=O)NC[C@H](c2ccccc2)O1` the activation was 5.38%.
`O=C(NCCc1ccccc1)C(=O)NCC1OCCN1S(=O)(=O)c1cccs1` (stereo unspecified) was tested, and the activation was 56.5% (active).
In the case of `O=C(NNC(=S)NC(=O)c1cn(-c2ccccc2)nc1-c1ccccc1)c1ccncc1`, the activation is reported as 118% (active).
With `COC(=O)C1=C(C)N(Cc2ccccc2C(F)(F)F)C(=NCC2CC2)NC1c1cccc(Cl)c1` (stereo unspecified) the activation was 26.6%.
`O=S(=O)(c1cccs1)N1CCc2ccccc2C1` showed an activation of 13%.
For `COc1ccc(-c2ccc3c(n2)CCCN3S(=O)(=O)c2ccc(C)cc2)cc1`, the activation was 1.61%.
`COCCn1nnnc1C(c1cc2ccc(OC)cc2[nH]c1=O)N1CCc2ccccc2C1` (stereo unspecified) was tested, and the activation was 5.6%.
Compound `Cc1cc(C)n(CCNS(=O)(=O)c2ccc(Cl)cc2)n1` has an activation of 2.21%.
Compound `CC(=O)N(CC(O)CO)c1c(I)c(C(=O)NCC(O)CO)c(I)c(C(=O)NCC(O)CO)c1I` (stereo unspecified) has an activation of 0.12%.
`CC1(C(=O)NS(=O)(=O)c2cccc(OC(F)F)c2)CCN1C(=O)COc1ccc(Cl)cc1` (stereo unspecified) showed an activation of 1.84%.
`O=C(O)C1C2C=CC(O2)C1C(=O)NCCc1cccc(Cl)c1` (stereo unspecified) was tested, and the activation was 76.8% (active).
`COc1cc(NC(=O)CN2C(=O)NC(C)(c3ccc(OC(F)F)cc3)C2=O)cc(OC)c1OC` (stereo unspecified) was tested, and the activation was 5.76%.
With `CCN(CC)CCN(C(=O)c1ccc(N2C(=O)CCC2=O)cc1)c1nc2cc3c(cc2s1)OCO3` the activation was 2.36%.
Work on `CCn1cc(CN2CCC(C(=O)Nc3cccc(-c4cccc(Cl)c4)c3)CC2)cn1` yielded an activation of 16.6%.
`CC(C)OC(=O)Cn1nc(C(F)(F)F)c2c1CCCC2` was tested, and the activation was 3.22%.
Compound `Cn1c(=O)c2c(ncn2CCc2ccccc2)n(C)c1=O` has an activation of 2.07%.
Work on `CCCCN1C(=O)C(C)=C(C)C1OCCc1ccc(OC)c(OC)c1` (stereo unspecified) yielded an activation of 2.56%.
With `COc1ccc(NC(=O)N(C)C[C@@H]2OCCCC[C@@H](C)Oc3ccc(NC(=O)NC4CCCCC4)cc3C(=O)N([C@H](C)CO)C[C@@H]2C)cc1` the activation was 0.43%.
With `O=C(Nc1cccc(NC(=O)c2ccc(Br)cc2)c1)c1ccccc1` the activation was 63.2% (active).
`O=C1CC(c2ccccc2)C(c2ccccc2)=NN1` (stereo unspecified) gave an activation of 2.78%.
Compound `Cc1ccc(O)c(-c2cc(C(=O)NCc3ccccc3)[nH]n2)c1` has an activation of 8.4%.
`C[C@H]1CN([C@@H](C)CO)S(=O)(=O)c2ccc(Br)cc2O[C@H]1CN(C)C(=O)c1cnccn1` was tested, and the activation was 1.33%.
Compound `C=CCNC(=O)/C=C/c1ccc(C(C)C)cc1` has an activation of -2.85%.
For `CN1C(=O)C2CC(O)C(SC3CC4C(=O)N(C)C(=O)C4CC3O)CC2C1=O` (stereo unspecified), the activation was -0.78%.
Compound `CCCOc1ccc(N2C(=O)CC(N(CCc3ccc(S(N)(=O)=O)cc3)C(C)=O)C2=O)cc1` (stereo unspecified) has an activation of 1.5%.
`NC(=O)C1=C[C@@H](c2csc3ccccc23)C[C@@H](OCc2ccc(CO)cc2)O1` was tested, and the activation was 22.2%.
`CC(C)(C)OC(=O)N1CCN(C(=O)c2[nH]c(C(F)(F)F)nc2-c2ccccc2)CC1` was tested, and the activation was 1.1%.
`O=C(CC(O)(C(F)(F)F)C(F)(F)F)Nc1ccc(Cl)c(Cl)c1` was tested, and the activation was 12.3%.
With `CSc1ccc(-c2c(C#N)c(N)nc3c2c(C)nn3-c2ccccc2)cc1` the activation was 8.14%.
`CCOC(=O)CC1(NC(=O)c2cc(COc3cncc(Cl)c3)on2)CCCCC1` was tested, and the activation was 4.12%.
Work on `Oc1ccccc1CNc1ncc(Br)cc1Br` yielded an activation of 4.29%.
With `C/C(=N\NC(=O)CNC(=O)C(c1ccccc1)c1ccccc1)c1ccc(C)cc1` the activation was -0.46%.
Compound `O=C1CC(C(F)(F)C(F)(F)C(F)(F)C(F)(F)F)=Nc2ccccc2N1` has an activation of -0.77%.
Work on `CCn1nnc(NC(=O)c2cc(Cl)c(OC)c(Cl)c2)n1` yielded an activation of 5.93%.
`C[C@H]1CN([C@@H](C)CO)C(=O)CCCn2nncc2CO[C@@H]1CN(C)C(=O)Nc1ccc(N2CCN(C)CC2)cc1` was tested, and the activation was 0.67%.
`Cc1cc(C)c(S(=O)(=O)N2CCC(C(=O)OCc3c(C)noc3C)CC2)c(C)c1` was tested, and the activation was 5.51%.
With `O=C(NCc1ccccc1)[C@H]1CCCN1C(=O)[C@@H]1CCCN1C(=O)c1ccc(Cl)cc1Cl` the activation was 0.11%.
`S=C(Nc1ccc(Br)cc1Cl)NC1CCN(Cc2ccccc2)CC1` gave an activation of 18%.
`O=S(=O)(c1ccc(Br)c2ccccc12)N1CCOCC1` gave an activation of 3.96%.
`CC1(C(=O)OCC(=O)Nc2ncc(Cl)cc2Cl)CC1(Cl)Cl` (stereo unspecified) gave an activation of -0.29%.
`CN(O)C(=S)c1ccccc1` gave an activation of 4.65%.
Compound `Cc1cc(Br)cn2c(Cc3ccccc3C(F)(F)F)c(-c3ccc(C#N)cc3)nc12` has an activation of 0.31%.
With `CC1CCCN(c2ccc(C(=O)NCCc3ccccc3)cn2)C1` (stereo unspecified) the activation was 41.2% (active).
Work on `O=C(COC(=O)c1ccc(F)cc1)NCC1COc2ccccc2O1` (stereo unspecified) yielded an activation of 0.46%.
Compound `COC(=O)C1=C(C)N(Cc2ccc(C(F)(F)F)cc2)C(=NCc2ccccc2)NC1c1ccccc1C(F)(F)F` (stereo unspecified) has an activation of 5.43%.
